Reference: ChEMBL document CHEMBL4350961, “Discovery of Pyrrolo[3,2- d]pyrimidin-4-one Derivatives as a New Class of Potent and Cell-Active Inhibitors of P300/CBP-Associated Factor Bromodomain” (J Med Chem, 2019)
Calls of active or inactive are those of the source.

Experiments:
[1] = molecular target: NUAK family SNF1-like kinase 1 (Homo sapiens) (UniProt O60285); assay: Inhibition of recombinant human ARK5 (2 to end residues) at 10 uM using KKKVSRSGLYRSPSMPENLNRPR as substrate measured after 40 mins in presence of [gamma33P]ATP by scintillation counting method
[2] = molecular target: Serine/threonine-protein kinase PRP4 homolog (Homo sapiens) (UniProt Q13523); assay: Inhibition of human PRP4 (663 to end residues) using casein as substrate measured after 40 mins in presence of [gamma33P]ATP by scintillation counting method
How it was run: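 Kinase panel of 422 kinases screened by Eurofins KinaseProfiler at a single test-compound concentration of 10 µM.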

[3] = molecular target: Cyclin-dependent kinase 5/CDK5 activator 1 (Homo sapiens) (UniProt Q00535+Q15078); assay: Inhibition of recombinant full-length human CDK5/p25 at 10 uM using histone H1 as substrate measured after 40 mins in presence of [gamma33P]ATP by scintillation counting method; type: protein-complex assay
[4] = molecular target: Mitogen-activated protein kinase kinase kinase kinase 5 (Homo sapiens) (UniProt Q9Y4K4); assay: Inhibition of recombinant full-length human MAP4K5 at 10 uM using myelin basic protein as substrate measured after 40 mins in presence of [gamma33P]ATP by scintillation counting method
[5] = tested on: Casein kinase I isoform gamma-3 (Homo sapiens), Q9Y6M4 [UNDEFINED MUTATION]; assay: Inhibition of recombinant human CK1gamma3 K91E/R174G/E302D mutant (1 to 330 residues) at 10 uM using KRRRALS(p)VASLPGL as substrate measured after 40 mins in presence of [gamma33P]ATP by scintillation counting method
[6] = molecular target: Serine/threonine-protein kinase tousled-like 1 (Homo sapiens) (UniProt Q9UKI8); assay: Inhibition of recombinant full-length human TLK1 at 10 uM using casein as substrate measured after 40 mins in presence of [gamma33P]ATP by scintillation counting method
[7] = tested on: Platelet-derived growth factor receptor alpha (Homo sapiens), P16234 [V561D]; assay: Inhibition of recombinant human PDGFRalpha V561D mutant (550 to end residues) at 10 uM using GGMEDIYFEFMGGKKK as substrate measured after 40 mins in presence of [gamma33P]ATP by scintillation counting method
[8] = molecular target: Dual specificity mitogen-activated protein kinase kinase 4 (Homo sapiens) (UniProt P45985); assay: Inhibition of recombinant human MKK4 (34 to end residues) at 10 uM using unactive JNK1a1 as substrate measured after 40 mins in presence of [gamma33P]ATP by scintillation counting method
[9] = molecular target: G protein-coupled receptor kinase 6 (Homo sapiens) (UniProt P43250); assay: Inhibition of recombinant full-length human GRK6 at 10 uM using casein as substrate measured after 40 mins in presence of [gamma33P]ATP by scintillation counting method
[10] = molecular target: MAP kinase-interacting serine/threonine-protein kinase 2 (Homo sapiens) (UniProt Q9HBH9); assay: Inhibition of recombinant full-length human Mnk2 at 10 uM using myelin basic protein as substrate measured after 40 mins in presence of [gamma33P]ATP by scintillation counting method
[11] = tested on: Epidermal growth factor receptor (Homo sapiens), P00533 [L858R,T790M]; assay: Inhibition of recombinant human EGFR T790M/L858R mutant (696 to end residues) at 10 uM using GGMEDIYFEFMGGKKK as substrate measured after 40 mins in presence of [gamma33P]ATP by scintillation counting method
[12] = molecular target: Protein kinase C delta type (Homo sapiens) (UniProt Q05655); assay: Inhibition of recombinant human PKCdelta (2 to end residues) at 10 uM using ERMRPRKRQGSVRRRV as substrate measured after 40 mins in presence of [gamma33P]ATP by scintillation counting method
[13] = molecular target: Protein kinase C beta type (Homo sapiens) (UniProt P05771); assay: Inhibition of recombinant human PKCbeta1 (2 to end residues) at 10 uM using histone H1 as substrate measured after 40 mins in presence of [gamma33P]ATP by scintillation counting method
[14] = molecular target: Serine/threonine-protein kinase 35 (Homo sapiens) (UniProt Q8TDR2); assay: Inhibition of recombinant full length human CLIK1 at 10 uM using RSRSRSRSRSRSRSR as substrate measured after 40 mins in presence of [gamma33P]ATP by scintillation counting method
[15] = molecular target: Cyclin-dependent kinase-like 3 (Homo sapiens) (UniProt Q8IVW4); assay: Inhibition of recombinant human full-length CDKL3 (1 to 303 residues) at 10 uM using RRRFRPASPLRGP as substrate measured after 120 mins in presence of [gamma33P]ATP by scintillation counting method
[16] = molecular target: Eukaryotic translation initiation factor 2-alpha kinase 3 (Homo sapiens) (UniProt Q9NZJ5); assay: Inhibition of recombinant human PEK (536 to end residues) at 10 uM using RSRSRSRSRSRSRSR as substrate measured after 40 mins in presence of [gamma33P]ATP by scintillation counting method
[17] = molecular target: Tyrosine-protein kinase ZAP-70 (Homo sapiens) (UniProt P43403); assay: Inhibition of recombinant full-length human ZAP70 at 10 uM using poly(Glu, Tyr) 4:1 as substrate measured after 40 mins in presence of [gamma33P]ATP by scintillation counting method
[18] = molecular target: Protein-tyrosine kinase 2-beta (Homo sapiens) (UniProt Q14289); assay: Inhibition of recombinant full-length human Pyk2 at 10 uM using poly(Glu, Tyr) 4:1 as substrate measured after 40 mins in presence of [gamma33P]ATP by scintillation counting method
[19] = tested on: Protein kinase C eta type (Homo sapiens), P24723 [UNDEFINED MUTATION]; assay: Inhibition of recombinant human PKCeta V108L/G109R/L392Q mutant (2 to end residues) at 10 uM using ERMRPRKRQGSVRRRV as substrate measured after 40 mins in presence of [gamma33P]ATP by scintillation counting method
[20] = molecular target: Serine/threonine-protein kinase tousled-like 2 (Homo sapiens) (UniProt Q86UE8); assay: Inhibition of human TLK2 (387 to end residues) using casein as substrate measured after 40 mins in presence of [gamma33P]ATP by scintillation counting method
[21] = molecular target: CDK12/Cyclin K (Homo sapiens) (UniProt O75909+Q9NYV4); assay: Inhibition of recombinant full length human CDK12/cyclinK at 10 uM using RSRSRSRSRSRSRSR as substrate measured after 120 mins in presence of [gamma33P]ATP by scintillation counting method; type: protein-complex assay
[22] = tested on: Serine/threonine-protein kinase B-raf (Homo sapiens), P15056 [V600E]; assay: Inhibition of recombinant human BRAF V599E mutant (416 to end residues) at 10 uM using myelin basic protein as substrate measured after 40 mins in presence of [gamma33P]ATP by scintillation counting method
[23] = molecular target: Serine/threonine-protein kinase Nek2 (Homo sapiens) (UniProt P51955); assay: Inhibition of recombinant full-length human NEK2 at 10 uM using myelin basic protein as substrate measured after 40 mins in presence of [gamma33P]ATP by scintillation counting method

Measured: inhibition

Chain of Serine/threonine-protein kinase B-raf (Homo sapiens), P15056 [V600E] (P15056 whole entry V600E): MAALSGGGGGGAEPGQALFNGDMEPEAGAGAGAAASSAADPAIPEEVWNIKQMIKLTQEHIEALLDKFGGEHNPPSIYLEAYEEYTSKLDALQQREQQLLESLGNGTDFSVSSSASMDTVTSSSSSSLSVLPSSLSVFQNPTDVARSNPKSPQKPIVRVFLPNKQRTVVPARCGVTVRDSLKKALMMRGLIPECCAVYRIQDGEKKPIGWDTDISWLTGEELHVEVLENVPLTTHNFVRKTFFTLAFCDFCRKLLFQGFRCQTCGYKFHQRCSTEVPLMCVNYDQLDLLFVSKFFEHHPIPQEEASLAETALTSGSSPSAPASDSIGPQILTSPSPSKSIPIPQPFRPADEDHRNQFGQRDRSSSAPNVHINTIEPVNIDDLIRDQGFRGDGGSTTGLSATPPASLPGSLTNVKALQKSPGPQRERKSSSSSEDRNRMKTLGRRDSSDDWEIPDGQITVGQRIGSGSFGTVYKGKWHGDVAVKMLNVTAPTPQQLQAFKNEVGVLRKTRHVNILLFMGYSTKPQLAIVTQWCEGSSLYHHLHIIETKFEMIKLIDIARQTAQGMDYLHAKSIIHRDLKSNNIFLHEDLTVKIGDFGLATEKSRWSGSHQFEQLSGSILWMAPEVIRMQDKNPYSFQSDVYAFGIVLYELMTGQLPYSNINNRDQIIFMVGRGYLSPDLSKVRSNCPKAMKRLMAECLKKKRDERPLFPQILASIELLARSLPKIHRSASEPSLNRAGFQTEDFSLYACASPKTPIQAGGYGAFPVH
Chain of Casein kinase I isoform gamma-3 (Homo sapiens), Q9Y6M4 [UNDEFINED MUTATION] (Q9Y6M4 whole entry, looked up, stated change not applied, the tested form may be a part, canonical isoform): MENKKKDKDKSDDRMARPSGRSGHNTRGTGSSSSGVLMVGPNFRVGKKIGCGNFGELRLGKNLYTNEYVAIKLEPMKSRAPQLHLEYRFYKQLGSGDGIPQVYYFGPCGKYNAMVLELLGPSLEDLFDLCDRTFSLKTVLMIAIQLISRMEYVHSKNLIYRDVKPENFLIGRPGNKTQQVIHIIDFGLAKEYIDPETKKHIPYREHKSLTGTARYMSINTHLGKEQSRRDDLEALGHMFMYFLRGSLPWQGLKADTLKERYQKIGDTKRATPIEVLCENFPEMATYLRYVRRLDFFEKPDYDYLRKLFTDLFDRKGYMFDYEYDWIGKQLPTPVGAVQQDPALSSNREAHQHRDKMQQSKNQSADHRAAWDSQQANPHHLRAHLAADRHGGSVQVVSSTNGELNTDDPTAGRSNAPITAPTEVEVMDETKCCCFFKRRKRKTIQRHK
Chain of Serine/threonine-protein kinase PRP4 homolog (Homo sapiens) (Q13523 whole entry): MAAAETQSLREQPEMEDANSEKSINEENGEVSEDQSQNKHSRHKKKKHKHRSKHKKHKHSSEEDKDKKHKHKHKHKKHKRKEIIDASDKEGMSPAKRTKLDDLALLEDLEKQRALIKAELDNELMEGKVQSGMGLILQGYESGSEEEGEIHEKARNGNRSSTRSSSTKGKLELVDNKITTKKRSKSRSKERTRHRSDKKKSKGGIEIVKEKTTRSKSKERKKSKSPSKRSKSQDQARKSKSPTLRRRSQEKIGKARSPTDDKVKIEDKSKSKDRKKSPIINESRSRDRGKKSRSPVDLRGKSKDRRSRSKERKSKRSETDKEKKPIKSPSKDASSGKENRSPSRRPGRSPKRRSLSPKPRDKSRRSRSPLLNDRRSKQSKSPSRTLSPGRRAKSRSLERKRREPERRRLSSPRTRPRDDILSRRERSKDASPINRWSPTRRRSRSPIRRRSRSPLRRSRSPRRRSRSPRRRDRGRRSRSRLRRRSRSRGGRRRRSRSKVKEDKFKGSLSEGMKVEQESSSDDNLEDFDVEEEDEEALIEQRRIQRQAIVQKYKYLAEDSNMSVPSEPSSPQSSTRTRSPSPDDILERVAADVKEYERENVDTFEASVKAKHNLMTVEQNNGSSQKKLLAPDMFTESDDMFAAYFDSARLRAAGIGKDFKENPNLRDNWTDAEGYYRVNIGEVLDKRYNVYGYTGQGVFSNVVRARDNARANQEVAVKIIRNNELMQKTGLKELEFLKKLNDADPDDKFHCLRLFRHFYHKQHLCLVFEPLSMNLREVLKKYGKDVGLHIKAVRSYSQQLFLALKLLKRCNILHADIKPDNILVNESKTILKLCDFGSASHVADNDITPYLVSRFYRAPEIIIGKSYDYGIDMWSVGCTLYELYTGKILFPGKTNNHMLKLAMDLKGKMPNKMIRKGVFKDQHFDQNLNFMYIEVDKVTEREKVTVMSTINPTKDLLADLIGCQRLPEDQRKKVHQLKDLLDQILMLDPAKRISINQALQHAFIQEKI
Chain of G protein-coupled receptor kinase 6 (Homo sapiens) (P43250 whole entry, looked up): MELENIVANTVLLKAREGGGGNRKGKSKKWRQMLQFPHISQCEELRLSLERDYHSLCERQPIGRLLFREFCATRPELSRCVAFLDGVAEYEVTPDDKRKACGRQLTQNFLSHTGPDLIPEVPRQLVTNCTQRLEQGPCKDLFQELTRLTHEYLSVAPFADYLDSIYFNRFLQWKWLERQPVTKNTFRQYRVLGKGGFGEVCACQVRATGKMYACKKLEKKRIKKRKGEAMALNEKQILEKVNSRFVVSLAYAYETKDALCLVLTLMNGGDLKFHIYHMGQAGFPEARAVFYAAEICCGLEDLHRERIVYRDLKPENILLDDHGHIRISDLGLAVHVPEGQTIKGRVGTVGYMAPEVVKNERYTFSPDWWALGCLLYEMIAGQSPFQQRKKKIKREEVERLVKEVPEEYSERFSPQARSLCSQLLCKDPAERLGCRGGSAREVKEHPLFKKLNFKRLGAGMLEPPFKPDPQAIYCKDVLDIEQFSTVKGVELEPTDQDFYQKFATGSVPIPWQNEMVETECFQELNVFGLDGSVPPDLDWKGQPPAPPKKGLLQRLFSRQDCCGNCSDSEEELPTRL
Chain of Protein kinase C delta type (Homo sapiens) (Q05655 whole entry, looked up): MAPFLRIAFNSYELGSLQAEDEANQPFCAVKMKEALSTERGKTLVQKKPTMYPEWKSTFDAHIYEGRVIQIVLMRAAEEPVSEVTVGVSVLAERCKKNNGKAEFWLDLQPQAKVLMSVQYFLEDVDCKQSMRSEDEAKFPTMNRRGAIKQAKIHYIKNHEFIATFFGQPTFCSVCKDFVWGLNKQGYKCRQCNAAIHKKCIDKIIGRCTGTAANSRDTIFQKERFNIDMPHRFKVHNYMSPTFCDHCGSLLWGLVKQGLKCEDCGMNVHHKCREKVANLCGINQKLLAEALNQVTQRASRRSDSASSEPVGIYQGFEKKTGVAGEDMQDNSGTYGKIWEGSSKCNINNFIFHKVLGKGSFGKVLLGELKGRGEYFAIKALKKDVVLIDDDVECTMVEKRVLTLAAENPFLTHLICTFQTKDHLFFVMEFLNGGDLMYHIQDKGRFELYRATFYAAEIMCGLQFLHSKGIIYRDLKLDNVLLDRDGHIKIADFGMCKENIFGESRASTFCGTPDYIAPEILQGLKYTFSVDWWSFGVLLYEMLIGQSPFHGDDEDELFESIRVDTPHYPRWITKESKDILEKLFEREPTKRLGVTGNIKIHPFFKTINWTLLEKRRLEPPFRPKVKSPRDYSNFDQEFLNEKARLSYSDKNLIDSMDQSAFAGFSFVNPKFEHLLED
Chain of Dual specificity mitogen-activated protein kinase kinase 4 (Homo sapiens) (P45985 whole entry): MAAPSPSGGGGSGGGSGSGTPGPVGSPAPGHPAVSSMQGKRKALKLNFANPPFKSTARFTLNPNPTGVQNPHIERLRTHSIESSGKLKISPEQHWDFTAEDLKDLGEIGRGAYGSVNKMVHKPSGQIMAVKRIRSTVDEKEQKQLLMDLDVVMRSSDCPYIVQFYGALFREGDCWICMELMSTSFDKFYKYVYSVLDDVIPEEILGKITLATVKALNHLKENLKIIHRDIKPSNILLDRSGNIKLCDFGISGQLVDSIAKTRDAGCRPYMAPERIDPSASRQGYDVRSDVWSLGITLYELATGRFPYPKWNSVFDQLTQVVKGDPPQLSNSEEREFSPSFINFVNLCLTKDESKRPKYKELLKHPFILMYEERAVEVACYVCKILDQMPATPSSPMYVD
Chain of Protein kinase C beta type (Homo sapiens) (P05771 2-671 limits assumed): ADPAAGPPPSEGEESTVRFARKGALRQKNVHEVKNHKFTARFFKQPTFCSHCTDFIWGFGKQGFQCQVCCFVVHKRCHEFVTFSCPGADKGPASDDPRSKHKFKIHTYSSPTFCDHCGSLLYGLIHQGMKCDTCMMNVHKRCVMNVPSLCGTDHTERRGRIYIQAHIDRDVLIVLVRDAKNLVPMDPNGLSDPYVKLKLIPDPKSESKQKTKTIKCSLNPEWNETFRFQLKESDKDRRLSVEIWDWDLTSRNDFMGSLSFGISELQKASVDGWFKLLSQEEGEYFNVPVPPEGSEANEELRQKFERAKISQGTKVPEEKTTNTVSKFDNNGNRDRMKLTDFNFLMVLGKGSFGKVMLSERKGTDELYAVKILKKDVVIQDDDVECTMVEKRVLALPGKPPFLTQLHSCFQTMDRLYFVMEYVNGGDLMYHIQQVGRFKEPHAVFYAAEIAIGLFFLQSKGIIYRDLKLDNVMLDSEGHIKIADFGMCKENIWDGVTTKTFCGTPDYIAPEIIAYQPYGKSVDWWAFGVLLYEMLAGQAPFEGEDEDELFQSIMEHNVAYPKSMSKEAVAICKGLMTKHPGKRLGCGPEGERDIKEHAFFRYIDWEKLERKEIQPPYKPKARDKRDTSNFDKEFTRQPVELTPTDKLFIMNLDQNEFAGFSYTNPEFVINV
Chain of Serine/threonine-protein kinase Nek2 (Homo sapiens) (P51955 whole entry): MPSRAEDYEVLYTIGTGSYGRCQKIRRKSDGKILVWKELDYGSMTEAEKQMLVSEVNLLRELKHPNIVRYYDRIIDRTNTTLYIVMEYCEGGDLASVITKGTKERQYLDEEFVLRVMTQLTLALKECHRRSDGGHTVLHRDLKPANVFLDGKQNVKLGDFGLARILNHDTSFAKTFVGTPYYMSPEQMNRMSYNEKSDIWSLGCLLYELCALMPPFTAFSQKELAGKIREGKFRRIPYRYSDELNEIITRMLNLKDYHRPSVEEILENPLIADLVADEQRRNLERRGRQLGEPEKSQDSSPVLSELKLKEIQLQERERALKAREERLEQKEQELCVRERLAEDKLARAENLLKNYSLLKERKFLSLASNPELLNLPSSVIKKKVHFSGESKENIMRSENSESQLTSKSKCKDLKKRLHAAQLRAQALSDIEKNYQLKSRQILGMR

CN1C[C@H](Nc2nc3cc[nH]c3c(=O)n2C)C[C@H](c2ccc3c(c2)OCCO3)C1
inactive: all assays above
